This is a sample that favours compounds with a hit; in the whole collection about 1% have one here.
PvdQ inh – P. aeruginosa PvdQ acylase inhibitors, primary screen, biochemical, fluorescence, plate reader and imaging, single point | PvdQ acylase [Pseudomonas aeruginosa LESB58] | purified PvdQ acylase | inhibition, % at 10 µM | 340,000 compounds, 0.063% hits | AID 488965, 2010; in the data active = inhibition above about 30%, passing the limit was not always enough
VIM-2 inh – VIM-2 metallo-beta-lactamase inhibitors, primary screen, biochemical, epi-absorbance readout, Pseudomonas aeruginosa enzyme. purified VIM-2, nitrocefin hydrolysis, epi-absorbance fluorescence. inhibition, % at 5.6 µM. 290,000 compounds, 0.89% hits. AID 1527, 2009;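 active = inhibition above the mean of all tested compounds plus 3 SD, cutoff set per screening run, cut at about 7.5% in these data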;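 also: red hydrolysis product quenches plate fluorescence so inhibitors raise well fluorescence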
PglD inh – C. jejuni PglD acetyltransferase inhibitors, primary screen, biochemical, DTNB colorimetric, single point. 360,000 compounds, 0.098% hits. purified PglD enzyme, DTNB colorimetric CoA detection. UDP-N-acetylbacillosamine N-acetyltransferase PglD (Campylobacter jejuni). inhibition, % at 12.5 µM; in the data active = inhibition above about 16%, passing the limit was not always enough
PDI inh – inhibitors of human PDI, primary screen, biochemical, turbidity, single point, plate reader. Protein disulfide-isomerase (Homo sapiens), P07237. PDI insulin aggregation turbidity, A650, 90 min. inhibition, % at 10 µM. 350,000 compounds, 0.052% hits. AID 588391, 2011;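 active = mean inhibition across replicates of 30% or more, whatever share of single replicates reach that level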
ERp5 block – inhibitors of ERp5-driven insulin aggregation, primary screen, biochemical, turbidity, absorbance 650 nm, single point; 90 min; inhibition, % at 9.99 µM; 350,000 compounds, 0.05% hits;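 active = mean replicate inhibition above about 25%, with every replicate also reaching it, limit read from the data, passing the limit was not always enough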
IMP-1 inh-1 – IMP-1 metallo-beta-lactamase inhibitors, primary screen, biochemical, epi-absorbance readout, Pseudomonas aeruginosa enzyme; purified IMP-1, nitrocefin hydrolysis, epi-absorbance fluorescence; inhibition, % at 5.6 µM; 290,000 compounds, 0.45% hits; AID 1556, 2009;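 active = inhibition above the mean plus 3 SD of all compounds in the same screening run, cut at about 4.5% in these data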
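system = purified recombinant IMP-1 beta-lactamase | amount = 0.2 nM IMP-1, as dispensed | medium = HEPES buffer pH 7.1 with ZnSO4 and Brij 35 | times = 25 °C, 15 min preincubation, 25 min reaction | detection = plate fluorescence quenching by hydrolysis product, ex 480/em 530 nm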
IMP-1 inh-2 – IMP-1 metallo-beta-lactamase inhibitors, confirmation, selectivity assay for selective VIM-2 inhibitor project, biochemical, epi-absorbance readout, triplicate | inhibition, % at 5.6 µM | 1,300 tested, under 10 active | purified IMP-1, nitrocefin hydrolysis, epi-absorbance fluorescence | shares compounds with VIM-2 inh | AID 1856, 2009; call rule not given here
VIM-2 FRET ctr – VIM-2 inhibitors in FRET format, confirmation, artefact control for selective VIM-2 inhibitor project, biochemical, epi-absorbance artifact exclusion; shares compounds with VIM-2 inh; purified VIM-2, CCF2 FRET substrate hydrolysis; inhibition, % at 5.6 µM; 1,300 compounds, 23% hits;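 active = inhibition above the mean of all tested compounds plus 3 SD, cut at about 19% in these data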
TEM-1 counter – TEM-1 serine beta-lactamase inhibitors, counter-screen for VIM-2 inhibitor project, biochemical, epi-absorbance, HTS; shares compounds with VIM-2 inh; Purified TEM-1, nitrocefin hydrolysis, epi-absorbance fluorescence; inhibition, % at 5.6 µM; 1,300 compounds, 3% hits; AID 1866, 2009;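 active = inhibition above that campaign's mean inhibition plus 3 SD, cut at about 0.46% in these data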
Target sequence (P62593 whole entry, looked up): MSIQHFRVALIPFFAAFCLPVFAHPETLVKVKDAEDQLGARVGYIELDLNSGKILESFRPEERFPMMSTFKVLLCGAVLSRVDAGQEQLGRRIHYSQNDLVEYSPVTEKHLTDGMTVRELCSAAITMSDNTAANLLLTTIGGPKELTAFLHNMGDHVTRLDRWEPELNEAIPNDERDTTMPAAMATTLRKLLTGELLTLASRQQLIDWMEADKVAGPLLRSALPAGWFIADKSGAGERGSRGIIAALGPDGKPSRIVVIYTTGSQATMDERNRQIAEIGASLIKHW
VIM-2 inh conf – VIM-2 metallo-beta-lactamase inhibitors, confirmation, biochemical, epi-absorbance, hits shared with IMP-1 screen; shares compounds with VIM-2 inh; purified VIM-2, nitrocefin hydrolysis; inhibition, % at 5.6 µM; 1,300 compounds, 96% hits; AID 2187, 2009;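 active = inhibition of the VIM-2 beta-lactamase enzyme above about 11% from the earlier first-round screen, limit read from the data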
A number is an active result; - = inactive; . = no result given.

SMILES	PvdQ inh	VIM-2 inh	PglD inh	PDI inh	ERp5 block	IMP-1 inh-1	IMP-1 inh-2	VIM-2 FRET ctr	TEM-1 counter	VIM-2 inh conf
O=c1[nH]c2cc3c(cc2cc1CN(Cc1cccnc1)C(=S)NCc1ccco1)OCCO3	-	18	.	-	-	-	-	-	-	-
Cc1noc(C)c1S(=O)(=O)N(C)C[C@H]1Oc2ccc(NS(=O)(=O)c3ccccc3)cc2CC(=O)N([C@@H](C)CO)C[C@H]1C	.	.	-	.	-	.	.	.	.	.
COc1ccc(S(=O)(=O)Nc2cc3c(C(C)=O)c(C)oc3c3ccccc23)cc1	-	-	-	-	.	-	.	.	.	.
Oc1[nH]c2ccccc2c1C=Nc1ccccc1	-	12.3	-	-	-	-	-	25.0	-	21.0
Cc1ccc(Nc2c3c(nc4ncnn24)CC(C)CC3)cc1 (stereo unspecified)	-	-	-	-	.	-	.	.	.	.
CCN1CCN(c2ccc(N=Cc3ccc(O)cc3O)cc2)CC1	-	27.2	.	-	-	-	-	-	-	45.1
CC(C(=O)N(C)C1CCS(=O)(=O)C1)N1C(=O)/C(=C/c2ccc(F)cc2)SC1=S (stereo unspecified)	-	-	.	-	-	-	.	.	.	.
Cc1c(OC(C)C(=O)NC2CC(C)(C)NC(C)(C)C2)ccc2c3c(c(=O)oc12)CCC3 (stereo unspecified)	-	26	-	-	-	-	-	-	-	37
O=c1[nH]c2c(s1)C(c1cccnc1)C1C3CCC(C3)C1S2 (stereo unspecified)	-	84	.	-	.	-	-	89	-	83
CC(C(=O)N1CCCC1)N(c1ccccc1)S(C)(=O)=O (stereo unspecified)	-	-	-	-	-	-	.	.	.	.
CCOC(=O)c1sc(NC(=O)CCN2CCN(C)CC2)c(C(=O)OCC)c1C	-	16.0	-	-	-	-	-	-	-	47.7
COc1ccc(-c2nc(-c3ccccn3)ncc2S(C)(=O)=O)cc1	-	-	.	-	-	-	.	.	.	.
CCCCN(CC)CCCNC(=O)c1cc2c(=O)n(C)c3ccccc3c2n1C	-	25	-	.	-	-	-	-	-	30
Cc1cccc(-c2ccc([C@H]3[C@H](CO)N4C(=O)CN(C(=O)Cc5ccccn5)C[C@@H]34)cc2)c1	.	.	.	.	-	.	.	.	.	.
Cc1nc(C)c(/C(O)=C/c2nc3ccccc3oc2=O)s1	-	18.7	.	-	-	-	-	-	-	-
O=C(O)c1cccc(Nc2cc(Cl)c3nonc3c2[N+](=O)[O-])c1	-	-	.	-	-	-	.	.	.	.
C[C@H]1CN([C@@H](C)CO)C(=O)c2c(c3ccccc3n2C)-c2ccccc2CO[C@@H]1CN(C)C(=O)Nc1ccc(-c2ccccc2)cc1	.	.	.	.	-	.	.	.	.	.
CCCOc1ccccc1C(=O)Nc1ccc(S(=O)(=O)N2CCN(C)CC2)cc1	-	51	-	-	-	-	-	-	-	65
Cn1c(C(=O)NCCCN2CCN(c3ccccc3F)CC2)cc2c(=O)n(C)c3ccccc3c21	-	15	-	.	-	-	-	-	-	25
C[C@H](CO)N1C[C@H](C)[C@H](CN(C)Cc2ccncc2)Oc2ccc(NC(=O)Cc3ccccc3)cc2C1=O	.	.	-	.	-	.	.	.	.	.
O=c1[nH]nc(-c2ccc(NCCO)c([N+](=O)[O-])c2)c2ccccc12	-	24.9	-	-	-	-	-	-	-	38.1
COc1ccccc1S(=O)(=O)N[C@@H]1CC[C@@H](CC(=O)NCc2cccc(F)c2)O[C@H]1CO	.	.	-	.	-	.	.	.	.	.
O=C(CC1CC1)N1[C@@H](CO)[C@@H](c2ccccc2)C12CN(Cc1cc(F)ccc1F)C2	.	.	.	.	-	.	.	.	.	.
